Experimental data as given in PMC8717676 (The Journal of nutritional biochemistry, 2011).
pIC50: −log10 of the molar value. Where “and” joins values, the source holds several entries; their conditions need not be identical. Equal entries are not always repeated. Where two headings read alike, the source gives them in different places.

Key:
[1] = system: superoxide production by NDH-1 and NDH-2; format: biochemical, E. coli
Summary of the method: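 E. coli membrane vesicles, prepared at pH 6.0, from strain MWC215 (no NDH-2) or BA14 (nuo deletion, no NDH-1); 200 μg in 0.2 ml of 50 mM MOPS pH 7.3 with 10 mM MgCl2. Preincubated 5 min with increasing test compound, then 5 μM MitoSOX plus 1.25 mM NADH added. Dark, 15 min, 30 °C; fluorescence 510/580 nm. Background controls: no NADH; SOD (150 units).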

[2] = system: ATP synthase from E. coli; settings: cited from earlier work
[3] = molecular target: membrane-bound F1Fo-ATPase (Escherichia coli, UniProt P0ABA6+P0ABB0+P0ABB4); assay: ATP hydrolysis by membrane vesicles; format: biochemical, E. coli; settings: for pIC50: two replicates of 5-6 concentrations
[4] = molecular target: F1-ATPase (Escherichia coli, UniProt P0ABA6+P0ABB0+P0ABB4); assay: ATP hydrolysis by purified F1-ATPase, colorimetric phosphate release; format: biochemical, E. coli; settings: for pIC50: read-out: F1-ATPase Activity IC50
Sequence of F1-ATPase (P0A6E6 2-139): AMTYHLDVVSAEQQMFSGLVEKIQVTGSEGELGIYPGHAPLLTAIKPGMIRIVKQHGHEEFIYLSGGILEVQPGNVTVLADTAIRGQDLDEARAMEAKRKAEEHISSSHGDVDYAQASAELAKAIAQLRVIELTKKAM
Sequence of F1-ATPase (P0ABB4 2-460): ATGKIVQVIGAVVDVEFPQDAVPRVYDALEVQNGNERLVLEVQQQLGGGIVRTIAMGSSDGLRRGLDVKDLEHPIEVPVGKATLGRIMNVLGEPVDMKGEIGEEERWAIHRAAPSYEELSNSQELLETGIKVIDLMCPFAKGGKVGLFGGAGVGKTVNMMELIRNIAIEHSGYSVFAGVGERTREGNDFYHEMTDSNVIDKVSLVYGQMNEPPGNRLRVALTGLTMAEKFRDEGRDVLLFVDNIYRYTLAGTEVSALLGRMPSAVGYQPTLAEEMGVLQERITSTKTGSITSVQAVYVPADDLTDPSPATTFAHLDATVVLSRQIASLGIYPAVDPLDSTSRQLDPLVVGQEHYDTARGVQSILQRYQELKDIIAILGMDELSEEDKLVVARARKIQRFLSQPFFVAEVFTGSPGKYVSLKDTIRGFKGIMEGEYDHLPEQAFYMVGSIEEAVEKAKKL
Sequence of F1-ATPase (P0ABB0 whole entry): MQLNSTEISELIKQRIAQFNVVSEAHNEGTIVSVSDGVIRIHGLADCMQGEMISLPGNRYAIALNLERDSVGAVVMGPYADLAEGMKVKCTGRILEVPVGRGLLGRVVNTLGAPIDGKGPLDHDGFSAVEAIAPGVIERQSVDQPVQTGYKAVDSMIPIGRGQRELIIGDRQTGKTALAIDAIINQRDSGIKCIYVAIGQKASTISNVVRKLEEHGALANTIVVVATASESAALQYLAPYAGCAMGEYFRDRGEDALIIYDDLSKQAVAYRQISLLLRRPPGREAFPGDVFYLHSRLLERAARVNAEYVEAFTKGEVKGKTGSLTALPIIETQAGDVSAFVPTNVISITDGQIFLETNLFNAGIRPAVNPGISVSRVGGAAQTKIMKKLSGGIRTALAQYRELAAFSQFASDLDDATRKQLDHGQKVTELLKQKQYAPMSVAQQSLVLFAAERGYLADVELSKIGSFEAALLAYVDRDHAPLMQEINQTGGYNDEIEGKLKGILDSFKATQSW
Sequence of F1-ATPase (P0ABA4 whole entry, further chain): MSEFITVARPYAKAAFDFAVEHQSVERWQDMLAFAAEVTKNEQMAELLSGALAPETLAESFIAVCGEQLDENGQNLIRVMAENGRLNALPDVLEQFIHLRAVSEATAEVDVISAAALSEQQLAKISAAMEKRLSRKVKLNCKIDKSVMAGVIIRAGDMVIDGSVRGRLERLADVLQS
Sequence of F1-ATPase (P0ABA6 whole entry): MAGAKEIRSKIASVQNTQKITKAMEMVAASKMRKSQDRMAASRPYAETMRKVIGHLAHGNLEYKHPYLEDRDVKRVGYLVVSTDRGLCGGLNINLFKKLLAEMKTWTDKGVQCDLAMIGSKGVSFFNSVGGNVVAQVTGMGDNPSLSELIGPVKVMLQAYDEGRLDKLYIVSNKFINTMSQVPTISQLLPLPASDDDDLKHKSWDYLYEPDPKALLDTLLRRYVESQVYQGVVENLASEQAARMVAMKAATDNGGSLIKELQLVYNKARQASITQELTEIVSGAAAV

[5] = molecular target: NDH-1 (Complex I) (Escherichia coli, UniProt P31979); assay: NDH-1 NADH oxidase activity in membrane vesicles; format: biochemical, E. coli; settings: for NDH-1 Deamino-NADH oxidase Maximum inhibition: strain 1100 membranes
[6] = molecular target: NDH-2 (alternative NADH dehydrogenase) (Escherichia coli, UniProt P00393); assay: NDH-2 NADH oxidase activity in membrane vesicles of strain BA14; format: biochemical, E. coli
Sequence of NDH-2 (alternative NADH dehydrogenase) (P00393 whole entry): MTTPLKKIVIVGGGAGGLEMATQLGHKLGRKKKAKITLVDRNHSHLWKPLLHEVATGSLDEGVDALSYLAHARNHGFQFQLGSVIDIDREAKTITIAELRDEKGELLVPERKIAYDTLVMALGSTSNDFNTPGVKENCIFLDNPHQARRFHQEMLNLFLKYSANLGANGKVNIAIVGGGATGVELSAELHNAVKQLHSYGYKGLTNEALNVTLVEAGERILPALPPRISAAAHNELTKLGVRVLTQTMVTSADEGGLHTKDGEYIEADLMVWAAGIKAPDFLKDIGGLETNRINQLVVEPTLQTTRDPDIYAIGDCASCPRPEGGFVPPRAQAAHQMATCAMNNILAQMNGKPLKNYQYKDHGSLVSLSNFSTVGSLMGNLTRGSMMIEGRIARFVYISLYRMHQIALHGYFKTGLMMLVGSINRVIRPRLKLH

[7] = system: rat liver mitochondrial ATP synthase; settings: read-out: IC50, rat liver mitochondrial ATP synthase; cited from earlier work
[8] = membrane vesicles from wild type strain 1100
[9] = read-out: Membrane-bound ATPase Activity IC50, membrane vesicles from wild type strain 1100
[10] = read-out: NDH-2 NADH oxidase IC50, strain BA14 membranes, 250 μM NADH

theaflavin-3,3′-digallate [TF3]
concentration at which superoxide production was completely eliminated ([1]; NADH oxidation by each dehydrogenase): about 15 μM | effect on superoxide production ([1]; added at levels in the range of the IC50 value): superoxide did not increase, but rather decreased

O=c1c(O)c(-c2ccc(O)cc2O)oc2cc(O)cc(O)c12 [morin]
extent of inhibition of E. coli ATP synthase [2]: complete inhibition

Oc1cc(O)c2c(c1)O[C@H](c1ccc(O)c(O)c1)[C@H](O)C2 [epicatechin, (−) epicatechin]
extent of inhibition of E. coli ATP synthase [2]: complete inhibition | pIC50 ([2]; read-out: IC50, E. coli ATP synthase): 2.40

CC(N)C12CC3CC(CC(C3)C1)C2 (stereo not shown) [rimantadin]
extent of inhibition of E. coli ATP synthase [2]: complete inhibition

(−) epigallocatechin gallate [EGCG, reference compound]
Membrane-bound ATPase Activity Maximum inhibition [3, 8]: 95% | pIC50 [3, 9]: ~4.52 and 4.52 | F1-ATPase Activity Maximum inhibition [4]: 90% | pIC50 [4]: 5.35 | NDH-1 Deamino-NADH oxidase Maximum inhibition [5]: 90% | pIC50 [6, 10]: 4.70 | NDH-2 NADH oxidase Maximum inhibition ([6]; strain BA14 membranes): 65% | pIC50 [7]: 4.77

Oc1cc(O)cc(/C=C/c2ccc(O)c(O)c2)c1 [piceatannol]
extent of inhibition of E. coli ATP synthase [2]: complete inhibition

O=C(O[C@@H]1Cc2c(O)cc(O)cc2O[C@@H]1c1cc(=O)c(O)c2c(O)c(O)cc([C@H]3Oc4cc(O)cc(O)c4C[C@H]3O)c2c1)c1cc(O)c(O)c(O)c1 [TF2A, theaflavin-3-gallate]
Membrane-bound ATPase Activity Maximum inhibition [3, 8]: 95% | pIC50 [3, 9]: 4.70 | F1-ATPase Activity Maximum inhibition [4]: 90% | pIC50 [4]: 5.52 | NDH-1 Deamino-NADH oxidase Maximum inhibition [5]: 95% | pIC50 [6, 10]: 5.46 | NDH-2 NADH oxidase Maximum inhibition ([6]; strain BA14 membranes): 95%

O=c1c(O)cc([C@H]2Oc3cc(O)cc(O)c3C[C@H]2O)cc2c([C@H]3Oc4cc(O)cc(O)c4C[C@H]3O)cc(O)c(O)c12 [TF1, theaflavin]
pIC50 ([3]; Membrane-bound ATPase Activity IC50, membrane vesicles from wild type strain 1100): ~4.22 and 4.22 | Membrane-bound ATPase Activity Maximum inhibition [3, 8]: 85% | F1-ATPase Activity Maximum inhibition [4]: 85% | pIC50 [4]: 5.40 | pIC50 [5]: 4.35 | NDH-1 Deamino-NADH oxidase Maximum inhibition [5]: 95% | pIC50 [6]: 5.52 | NDH-2 NADH oxidase Maximum inhibition ([6]; strain BA14 membranes): 75%

COc1cc(C2Oc3cc([C@H]4Oc5cc(O)cc(O)c5C(=O)[C@@H]4O)ccc3OC2CO)ccc1O (stereo partly shown) [silibinin]
extent of inhibition of E. coli ATP synthase [2]: complete inhibition

O=C(O[C@@H]1Cc2c(O)cc(O)cc2O[C@@H]1c1cc(O)c(O)c2c(=O)c(O)cc([C@H]3Oc4cc(O)cc(O)c4C[C@H]3O)cc12)c1cc(O)c(O)c(O)c1 [TF2B, theaflavin-3′-gallate]
Membrane-bound ATPase Activity Maximum inhibition [3, 8]: 95% | pIC50 [3, 9]: 4.82 | F1-ATPase Activity Maximum inhibition [4]: 95% | pIC50 [4]: 5.82 | NDH-1 Deamino-NADH oxidase Maximum inhibition [5]: 95% | pIC50 [6, 10]: 5.60 | NDH-2 NADH oxidase Maximum inhibition ([6]; strain BA14 membranes): 90%

NC12CC3CC(CC(C3)C1)C2 [amantidin]
extent of inhibition of E. coli ATP synthase [2]: complete inhibition

O=c1cc(-c2ccccc2)oc2cc(O)c(O)c(O)c12 [baicalein]
extent of inhibition of E. coli ATP synthase [2]: complete inhibition
